Results on 5 compounds are retold here after ChEMBL document CHEMBL3124917, “Design, synthesis, and biological evaluation of deuterated C-aryl glycoside as a potent and long-acting renal sodium-dependent glucose cotransporter 2 inhibitor for the treatment of type 2 diabetes” (J Med Chem, 2014).

Data set [1] can be described thus: Tmax in Sprague-Dawley rat at 3 mg/kg, po by LC-MS/MS analysis. The format is ADME, organism-based. Further details: dose 3 mg/kg, route oral. Conditions: in vivo. Put shortly: (§1)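 Male Sprague-Dawley rats, n = 4 per group, overnight-fasted. Oral gavage of 3 or 1 mg/kg in 30% PEG400; i.v. arm at 1 mg/kg. Orbital plexus blood taken under ether at 0.083–24 h; plasma deproteinized and assayed by LC-MS/MS. Noncompartmental parameters derived; mean ± SD reported.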

Data set [2] can be described thus: Cmax in Sprague-Dawley rat at 3 mg/kg, po by LC-MS/MS analysis. Further details: dose 3 mg/kg, route oral. Conditions: in vivo. Format: ADME, organism-based. Put shortly:
as §1

Data set [3] in a line: AUC (0 to infinity) in Sprague-Dawley rat at 3 mg/kg, po by LC-MS/MS analysis. Format: ADME, organism-based. Also on record: time infinity, dose 3 mg/kg, route oral. Particulars: plasma. Put shortly:
as §1

For data set [4], the system named is Rattus norvegicus. As to the kind of experiment: Antidiabetic activity in Sprague-Dawley rat assessed as urinary glucose excretion at 1 mg/kg, po administered 1 hr prior to glucose challenge measured after 1 to 24 hrs relative to dapagliflozin. The format is functional, Urine. Put shortly: (§2)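 Overnight-fasted Sprague-Dawley rats, n = 3 per group, dosed 1 mg/kg by oral gavage in 30% PEG400; controls received vehicle. Oral glucose (2 g/kg, 10 mL/kg) given 1 h post-dose. Urine collected in metabolic cages at 0–4 and 4–24 h, glucose measured on a biochemistry analyzer. Expressed as % of reference positive control; mean ± SD.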

Data set [5] concerns Rattus norvegicus. As to the kind of experiment: Antidiabetic activity in Sprague-Dawley rat assessed as urinary glucose excretion at 1 mg/kg, po administered 1 hr prior to glucose challenge measured after 4 to 24 hrs relative to dapagliflozin. The format is functional, Urine. Put shortly:
as §2

The test system of data set [6] is Rattus norvegicus. As to the kind of experiment: Antidiabetic activity in Sprague-Dawley rat assessed as urinary glucose excretion at 1 mg/kg, po administered 1 hr prior to glucose challenge measured after 1 to 4 hrs relative to dapagliflozin. The format is functional, Urine. Put shortly: as §2
Data set [7] is described as follows: Half life in Sprague-Dawley rat at 3 mg/kg, po by LC-MS/MS analysis. Further details: dose 3 mg/kg, route oral. Conditions: in vivo. The format is ADME, organism-based. Put shortly: as §1
Data set [8] concerns the target T1, Sodium/glucose cotransporter 2 (Homo sapiens, UniProt P31639).
T1 sequence (P31639 whole entry): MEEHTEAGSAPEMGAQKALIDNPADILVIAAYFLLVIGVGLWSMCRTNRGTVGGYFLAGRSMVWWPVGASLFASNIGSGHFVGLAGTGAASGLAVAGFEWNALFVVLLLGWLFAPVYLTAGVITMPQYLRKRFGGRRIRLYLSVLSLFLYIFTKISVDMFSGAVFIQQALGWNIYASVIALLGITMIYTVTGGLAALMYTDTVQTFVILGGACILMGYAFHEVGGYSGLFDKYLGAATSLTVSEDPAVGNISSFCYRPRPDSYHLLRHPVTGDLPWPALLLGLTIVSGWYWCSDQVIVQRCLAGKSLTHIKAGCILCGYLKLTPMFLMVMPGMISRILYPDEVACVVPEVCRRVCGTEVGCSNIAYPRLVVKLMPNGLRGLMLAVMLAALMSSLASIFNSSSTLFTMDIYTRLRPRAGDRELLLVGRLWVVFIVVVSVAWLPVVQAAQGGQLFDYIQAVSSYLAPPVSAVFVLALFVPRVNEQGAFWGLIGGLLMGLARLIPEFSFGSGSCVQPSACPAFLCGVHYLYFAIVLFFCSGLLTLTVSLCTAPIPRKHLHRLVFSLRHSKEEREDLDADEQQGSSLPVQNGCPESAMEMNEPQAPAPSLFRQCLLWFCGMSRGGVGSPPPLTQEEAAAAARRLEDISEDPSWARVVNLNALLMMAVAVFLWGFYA
As to the kind of experiment: Inhibition of full length human SGLT2 assessed as methyl-alpha-D-[U-14C]glucopyranoside uptake after 1.5 hrs by cell-based topcount scintillation counting analysis.

In data set [9] the target is T2, Sodium/glucose cotransporter 1 (Homo sapiens, UniProt P13866).
T2 sequence (P13866 whole entry): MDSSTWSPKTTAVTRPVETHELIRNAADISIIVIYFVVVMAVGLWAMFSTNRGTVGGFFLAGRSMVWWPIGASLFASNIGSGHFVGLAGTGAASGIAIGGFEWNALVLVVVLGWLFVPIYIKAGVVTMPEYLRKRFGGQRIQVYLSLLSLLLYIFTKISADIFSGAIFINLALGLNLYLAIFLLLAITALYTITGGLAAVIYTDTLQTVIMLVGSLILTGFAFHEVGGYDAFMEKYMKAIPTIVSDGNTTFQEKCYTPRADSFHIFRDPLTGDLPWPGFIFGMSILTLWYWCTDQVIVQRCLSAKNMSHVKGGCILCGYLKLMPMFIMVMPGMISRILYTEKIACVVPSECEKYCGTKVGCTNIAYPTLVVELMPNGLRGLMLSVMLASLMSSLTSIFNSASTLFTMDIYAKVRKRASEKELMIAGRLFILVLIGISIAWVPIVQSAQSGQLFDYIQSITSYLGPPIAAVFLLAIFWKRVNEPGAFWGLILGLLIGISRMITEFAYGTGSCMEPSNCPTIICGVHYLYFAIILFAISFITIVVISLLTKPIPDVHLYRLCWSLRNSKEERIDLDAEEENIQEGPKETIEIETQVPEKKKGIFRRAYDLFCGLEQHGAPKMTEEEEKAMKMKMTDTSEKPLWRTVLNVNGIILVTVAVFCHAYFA
As to the kind of experiment: Inhibition of full length human SGLT1 assessed as methyl-alpha-D-[U-14C]glucopyranoside uptake after 2 hrs by cell-based topcount scintillation counting analysis.

Data set [10] deals with Canis familiaris. As to the kind of experiment: Antidiabetic activity in Beagle dog assessed as urinary glucose excretion at 0.03 mg/kg, po administered 1 hr prior to glucose challenge measured after 1 to 24 hrs relative to dapagliflozin. Format: functional, Canis lupus familiaris, Urine. Put shortly:
(§3)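 Overnight-fasted beagle dogs, n = 3 per group, given 0.03 mg/kg orally by gavage in 10% PEG400; vehicle controls received 10% PEG400. Oral glucose (2 g/kg, 5 mL/kg) given 1 h post-dose. Urine collected in metabolic cages at 0–8 and 8–24 h, glucose read on a biochemistry analyzer. Expressed as % of reference positive control; mean ± SD.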

Data set [11] relates to Canis familiaris. As to the kind of experiment: Antidiabetic activity in Beagle dog assessed as urinary glucose excretion at 0.03 mg/kg, po administered 1 hr prior to glucose challenge measured after 1 to 8 hrs relative to dapagliflozin. The format is functional, Canis lupus familiaris, Urine. Put shortly: as §3
For data set [12], the system named is Canis familiaris. As to the kind of experiment: Antidiabetic activity in Beagle dog assessed as urinary glucose excretion at 0.03 mg/kg, po administered 1 hr prior to glucose challenge measured after 8 to 24 hrs relative to dapagliflozin. The format is functional, Canis lupus familiaris, Urine. Put shortly: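 Overnight-fasted beagle dogs, n = 3 per group, given 0.03 mg/kg orally by gavage in 10% PEG400; vehicle controls received 10% PEG400. Oral glucose (2 g/kg, 5 mL/kg) given 1 h post-dose. Expressed as % of reference positive control; mean ± SD.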

Broadly, the Tmax is the time at which the peak concentration occurs. The term Cmax denotes the peak of the concentration-time curve. By AUC(0-inf) is commonly meant the area under the concentration-time curve extrapolated to infinity. Read a low AUC(0-inf) as less exposure. One may read the half-life as how long it takes for the measured level to halve. High values mean slow loss, low ones fast loss. As for `[2H]C([2H])([2H])Oc1ccc(C([2H])([2H])c2cc([C@@H]3O[C@H](CO)[C@@H](O)[C@H](O)[C@H]3O)ccc2Cl)cc1`, the Tmax in data set [1] stood at 0.75 h. The compound also showed a Cmax in data set [2] of 1400 ng/mL. In data set [3], this compound registered an AUC(0-inf) of 5350 ng·h/mL. Besides, the Activity with Rattus norvegicus [4] turned out to be 2100 mg; with Rattus norvegicus [5], 1990 mg; in the data set with Rattus norvegicus [6], 101 mg. In data set [7], the half-life is 5.66 h.
Usually IC50 stands for the concentration at which inhibition is half-maximal. With `[2H]C([2H])([2H])Oc1ccc(C([2H])([2H])c2cc([C@]3([2H])O[C@H](CO)[C@@H](O)[C@H](O)[C@H]3O)ccc2Cl)cc1`, the results for the half-maximal inhibitory concentration (IC50) in [8] and in [9] were 0.0068 µM and 7 µM, respectively. Further, the Activity in the data set on Rattus norvegicus [4] amounted to 1650 mg; in the data set with Rattus norvegicus [5], 1480 mg; in the data set with Rattus norvegicus [6] it was 166 mg.
As for `[2H]C([2H])([2H])C([2H])([2H])Oc1ccc(Cc2cc([C@@H]3O[C@H](CO)[C@@H](O)[C@H](O)[C@H]3O)ccc2Cl)cc1`, the Activity with Canis familiaris [10] was 12000 mg; in the data set on Rattus norvegicus [4], 2300 mg; in the data set with Rattus norvegicus [5], 2150 mg; with Rattus norvegicus [6], 145 mg; in the data set on Canis familiaris [11] it was 3470 mg. For the same compound, the AUC(0-inf) in [3] stood at 22600 ng·h/mL.
Turning to `[2H]C([2H])(C)Oc1ccc(Cc2cc([C@@H]3O[C@H](CO)[C@@H](O)[C@H](O)[C@H]3O)ccc2Cl)cc1`, the total exposure AUC(0-inf) in [3] was determined as 20900 ng·h/mL. The results for the Activity in the data set with Rattus norvegicus [4], in the data set with Rattus norvegicus [5] and in the data set on Rattus norvegicus [6] were 2430 mg, 2310 mg and 119 mg, respectively.
Turning to `[2H][C@@]1(c2ccc(Cl)c(Cc3ccc(OCC)cc3)c2)O[C@H](CO)[C@@H](O)[C@H](O)[C@H]1O`, the Activity with Canis familiaris [10] amounted to 12700 mg; with Canis familiaris [12], 8910 mg; with Rattus norvegicus [4], 2650 mg; in the data set on Rattus norvegicus [5] it was 2460 mg; with Rattus norvegicus [6], 193 mg; in the data set with Canis familiaris [11] it was 3760 mg.
